This note sets out measurements from the EternaBench riboswitch data.

Usually apparent Kd stands for the concentration giving half-maximal binding under the conditions of the assay.

This data set deals with MS2 coat protein. Briefly: apparent Kd, MS2 coat protein; higher = weaker binding; RNA-MaP array; FMN 200 µM where present. In short, it runs like this:
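The apparent Kd is the median of filtered binding-curve fits, one per cluster, to green signal normalised to red-channel RNA signal and control-cluster median Fmax. The clusters were on Illumina sequencing chips, and stalled E. coli RNA polymerase had transcribed the designs on them. Titration used SNAP-549-labelled MS2 coat protein from 0.7 or 1.5 nM, doubling to 3 µM, without and then with constant ligand, in 100 mM Tris-HCl pH 7.5, 80 mM KCl, 4 mM MgCl2, BSA, DTT, yeast tRNA and Tween-20.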

Setting [1] is: designed as: OFF switch for flavin mononucleotide, no ligand.
Where [2] appears, read: ligand present: flavin mononucleotide, designed as: OFF switch for flavin mononucleotide.
Setting [3] is: designed as: ON switch for flavin mononucleotide, no ligand.
The mark [4] stands for this setting: ligand present: flavin mononucleotide, designed as: ON switch for flavin mononucleotide.

Consider “UUCAGCUCGUGAGGAUAUACAACACUGCUUCGGCAGUGUAUUAAGAUCACAUGAGGAUCACCCAUGUAGAAGGCACGAGCUGAU”, for which the “apparent Kd” value runs as follows: under setting [1], 14.8 nM; under setting [2], 290 nM.
In the same order, the values of “GUCAUUGACAAGAAGGCAAACAUGAGGAUCACCCAUGUUCUGCAUGUAUAUUGAGGAUAUUGCCAAUGCAUGUGGAUCACCCAA” are 6.92 nM and 11 nM.
Regarding “GGACCGUGAAGAGUUGGCGGUCGGCAGGAUAUGACAUGAGGAUCACCCAUGUGAACUCCAUUGGGUCAGAAGGGCCACGACACA”, the “apparent Kd” value was determined as 37.5 nM under setting [1] and 108 nM under setting [2].
For “UUUAAUCGAAACAUGAGGAUCACCCAUGUGUUGUAAUUAACAUAGGAUAUUUGUAUACUUUUAUAAAAGAAGGAUGAUAAUACU”, the “apparent Kd” value is, setting by setting: under setting [3], 17.8 nM; under setting [4], 13 nM.
With “GGACGUAAAGAGAAGGGCUACUGGUUGAAACCUGCGGCCUCUGGAACAUGAGGAUCACCCAUGUAGCAGGAUAUCUUUGCACCA”, the “apparent Kd” value is, setting by setting: under setting [1], 157 nM; under setting [2], 26.7 nM.
For “GGGUACAUCGGAGGAUAUCAUGUAAAUACAUGAGGAUCACCCAUGUCGAUGGAGACAUCGGAGAUUGAGAAGGCCGAUCUACCG”, the “apparent Kd” value stood at 213 nM under setting [3] and 9.94 nM under setting [4].
For the sequence “UGAUAACAUGUAGGAUAUGCAGCAUUGACCACUGCAGAAGGACAUGAGGAUCACCCAUGUAGCCGUACUAUGGGAUCACGCAAU”, the “apparent Kd” value runs as follows: under setting [1], 47.7 nM; under setting [2], 232 nM.
As for “UUAUGCUUUAAGAAGGUUCAAACUACAUAUUGCGCACAUGAGGAUCACCCAUGUUGGUGAAUAAGAAAGGAUAUUAGACUGUGC”, the “apparent Kd” value runs as follows: under setting [1], 332 nM; under setting [2], 223 nM.
For the sequence “CGUUGAUGAUUUCUUCACAUGAGGAUCACCCAUGUCGCUCGACAGGAUAUAUUUGAGUUGUUUAAGUAGAAGGGUCGCAGAUGC”, the “apparent Kd” value under setting [3] was determined as 112 nM and the “apparent Kd” value under setting [4] worked out at 183 nM.
For “AAUAAACUAGGAUAUACAUGAGGAUCACCCAUGUGUCGCCACGUGCUUGCUCACUCGUGUAGAAGGAGUACGGA”, the “apparent Kd” value is 38.5 nM under setting [1] and 73.1 nM under setting [2].
As to “GGCAGACAUGAGGAUCACCCAUGUCAGGAUAUGUGGCGAUCGUCGAUAGACGAUAGCCACAGAAGGGACAUGCC”, the “apparent Kd” value under setting [1] came to 23.9 nM and the “apparent Kd” value under setting [2] came out at 39.5 nM.
Taken in the same sequence, the figures for “AUGCCUUAUGUAGGAUAUGCAUAGAGUUGCUAUGCAGAAGGACAUGAGGAUCACCCAUGUAUGUAUACCAUACAUAUCUGGCAU” were 35.6 nM and 316 nM.
In the case of “CCACCCUGAGGAUAUCCACCCUCAUACAUGAGGAUCACCCAUGUUCAUCCCUGAGUACCCGGAGAAGGCAGAUUCC”, the “apparent Kd” value by setting is: under setting [1], 60.3 nM; under setting [2], 50.6 nM.
Consider “UGUGCGUAUGUGAGGAUAUGCUGGUCCUUGGAUCGGCAGAAGGCACAUGAGGAUCACCCAUGUGGUGUCGUACC”, for which the “apparent Kd” value under setting [1] turned out to be 161 nM and the “apparent Kd” value under setting [2] is 40.4 nM.
For the sequence “AUGAGGUUAGGAUAUACAUGAGGAUCACCCAUGUUGGAGAAGGAAAUGUAAGUAGCGAGUAGAAGGAACGGAGC”, the “apparent Kd” value under setting [1] was 47 nM and the “apparent Kd” value under setting [2] stood at 43.4 nM.
As for “UUAGUAUUGCAAGGAUAUGUUUAUGAUAUUUUUCCUCUUACAUGAGGAUCACCCAUGUUUAACUUACAGAAGGUGCUAUGAUUU”, the “apparent Kd” value by setting is: under setting [1], 575 nM; under setting [2], 1030 nM.
In the case of “UUGGACGUCGUAGGAUAUGUAGGAUAUUCCUACAUGAGGAUCACCCAUGUUGACAUGGAGGAAGGACAGAAGGACGAUGUCCAU”, the “apparent Kd” value is, setting by setting: under setting [3], 667 nM; under setting [4], 98 nM.
On to “AGUUGGCGAGGAUAUACAUGAGGAUCACCCAUGUGAGAGAAUAAAGUGAGGAAGAAAAGUAGAAGGCGCUGACA”, for which the “apparent Kd” value under setting [1] is 47.8 nM and the “apparent Kd” value under setting [2] came out at 154 nM.
Take “CCGCAAAAGGAGGAUAUCGUAUCGGAUACGAUACGAGAAGGCUUUACAUGAGGAUCACCCAUGUGUCCUAGCGG”: the “apparent Kd” value reads like this: under setting [1], 13.7 nM; under setting [2], 19.2 nM.
In the case of “AAGUCCAGAGGAUAUCAGACGCGGCACAUGAGGAUCACCCAUGUAUUCCCGUCUGCCGACUGAGAAGGUUGGAAAG”, the “apparent Kd” value under setting [1] worked out at 12 nM and the “apparent Kd” value under setting [2] was found to be 17.8 nM.
As for “UUUGUUUUGCAAGGAUAUGUUUAAUUUUAUUUUCCUUACACAUGAGGAUCACCCAUGUUAUUCUUACAGAAGGUGCGUAAUUUG”, the “apparent Kd” value worked out at 165 nM under setting [1] and 166 nM under setting [2].
On to “UCAUCAAAUUGAACAUGAGGAUCACCCAUGUAGGAUUAGCCACAGGAUAUCCGUGCUAGAAUGUGGGAGAAGGGUGGUCACUCC”, for which the “apparent Kd” value was 334 nM under setting [3] and 64.5 nM under setting [4].
As for “AUAUGAUAGAUAGGAUAUACAUUGGAUUUAAAAGUAGAAGGAUCAAGUGGGAAUUAUACAUGAGGAUCACCCAUGUUUUUGGAU”, the “apparent Kd” value is 59 nM under setting [3] and 46.7 nM under setting [4].
On to “GGAUAGGACAGAGGAUAUACGUGCUAGAGGUACUAGCAAAAUUUCCUCACAUGAGGAUCACCCAUGUAGAAGGCUGUCCUAUCG”, for which the “apparent Kd” value runs as follows: under setting [1], 17 nM; under setting [2], 461 nM.
As for “UUUCUUGGGCAAGGAUAUCCUGUGCGGUUCCGGCUCGUGUCUGUCACAUGAGGAUCACCCAUGUGGGAGAAGGUGCCUGCGGUA”, the “apparent Kd” value is, setting by setting: under setting [1], 6.41 nM; under setting [2], 6.77 nM.
As to “CCAUAAAAGAUCCAAAAUUACAACAUGAGGAUCACCCAUGUGCAGGAUAUCGUGCCAGUGAUGUACGAGAAGGGCAGACUCUGC”, the “apparent Kd” value under setting [1] was found to be 251 nM and the “apparent Kd” value under setting [2] stood at 333 nM.
For “CCACCUCCUGAGGAUAUUGCAUCACCCGACUGAUAAGAAGGCAGAACAUGAGGAUCACCCAUGUGGGUACUCCC”, the “apparent Kd” value runs as follows: under setting [1], 82.5 nM; under setting [2], 77.2 nM.
With “UCGAACUUUCAUGUAAUUCGCACAUGAGGAUCACCCAUGUACGAGGAUAUGUACCUGAACGGCUAACAGAAGGCGUACUGGGCA”, the “apparent Kd” value by setting is: under setting [1], 242 nM; under setting [2], 83.3 nM.
Regarding “UUGUUCUGAGGAUAUACAUGAGGAUCACCCAUGUGUUUCUGCUUGGUGACUAGCGAAUGUAGAAGGCUGUUCUC”, the “apparent Kd” value turned out to be 33.6 nM under setting [1] and 35.6 nM under setting [2].
In the case of “AAGAAACAUGAGGAUCACCCAUGUGAUAAUAUGGGAGGAUAUACAAAGACGAAAGUCGAAGUAGAAGGCCUAUGAA”, the “apparent Kd” value runs as follows: under setting [3], 52.3 nM; under setting [4], 43.2 nM.
Regarding “GAACUCGUGAAGGAUAUCCGUACCAAAGCGGCAGGAGAAGGUCACACAUGAGGAUCACCCAUGUGGUACCUCGU”, the “apparent Kd” value under setting [1] turned out to be 30 nM and the “apparent Kd” value under setting [2] came to 130 nM.
Take “GUCGGAAACGACAAAAGUAGCAUAGGAGAAGGUCCAUUAAACAUGAGGAUCACCCAUGUAAUUGGGAAGGAUAUCCUAUGCUAC”: the “apparent Kd” value runs as follows: under setting [3], 9.27 nM; under setting [4], 5.84 nM.
As to “GAUUGACAUGAGGAUCACCCAUGUGAGGAUAUCGGCUGGACCGUGUUGGCUUGCCUUUCGAGAAGGCGCAUAGG”, the “apparent Kd” value was 37.7 nM under setting [1] and 42 nM under setting [2].
For “GCGUUCAUGUAGAAGGUACCUACAACAAAUUAUAACCGCUAGACACAUGAGGAUCACCCAUGUUGUAAGGAUAUACAUGAACGC”, the “apparent Kd” value under setting [3] is 25.2 nM and the “apparent Kd” value under setting [4] is 17.1 nM.
Turning to “GUCAGCUCGUGAGGAUAUACAACACUGCUUCGGCAGUGGAUUAAGAUCACAUGAGGAUCACCCAUGUAGAAGGCACGAGCUGAU”, the “apparent Kd” value runs as follows: under setting [1], 16.2 nM; under setting [2], 423 nM.
As to “AUAUAACCUAGCAAAAUUUAAUAACAUGAGGAUCACCCAUGUAGAAGGCUGUCCUAAAAUAGGACAGAGGAUAUACGUGCUAGG”, the “apparent Kd” value under setting [1] was 5.43 nM and the “apparent Kd” value under setting [2] was determined as 6.73 nM.
